Results published in ChEMBL document CHEMBL5303300, “EUbOPEN Chemogenomics Library - Multiplex” (2023).
“And” between values parts separate entries of the source, which are not always exact repeats. Equal entries are not always repeated.

Test system: HEK-293T
Test: Multiplex assay against HEK293T
Type: toxicity, cell-based
Details: human, number of replicates 2
How it was run: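 Cells stained live at seeding with Hoechst33342, BioTracker Green Microtubule Cytoskeleton Dye, MitoTracker Red and Annexin V Alexa Fluor 680 were imaged on a CQ1 microscope at 37°C and 5% CO2 after compound addition. Their classification by CellPathfinder machine-learning gating ran from Hoechst high-intensity objects versus normal cells, to healthy, pyknosed or fragmented nuclei among normal cells, to mitotic or apoptotic among pyknosed cells. Tubulin, mitochondrial-mass and membrane-permeability phenotypes are per cents of healthy-nucleus cells.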

[1] = 12 h, 1 µM, compound concentration 1 uM
[2] = 12 h, 10 µM, compound concentration 10 uM
[3] = 24 h, 1 µM, compound concentration 1 uM
[4] = 24 h, 10 µM, compound concentration 10 uM
[5] = 48 h, 1 µM, compound concentration 1 uM
[6] = 48 h, 10 µM, compound concentration 10 uM

`COc1ccccc1-c1cc(Nc2cccc(CS(N)(=O)=O)c2)ncn1` was tested, and the “Population Apoptotic (%)” value [1] was 35% and 36%, the “Population Fragmented Nuclei (%)” value [1] was 4% and 2% and the “Population Healthy Nuclei (%)” value [1] was 85%. For the same compound, the “Population Hoechst High Intensity Objects (%)” value [1] was 6% and 7%, the “Population Membrane Permeable-Phenotype (%)” value [1] was 3% and 5% and the “Population Mitochondria Different-Phenotype (%)” value [1] was 15% and 14%. For the same compound, the “Population Mitotic Cells (%)” value [1] was 64%, the “Population Normal (%)” value [1] was 93% and 92% and the “Population Pyknosed Nuclei (%)” value [1] was 10% and 12%. The “Population Tubulin-Different-Phenotype (%)” value [1] was 56% and 48%, the “Total Cell Count” value [1] was 807 and 675 and the “Population Apoptotic (%)” value [2] was 32% and 34%. The “Population Fragmented Nuclei (%)” value [2] was 4% and 5%, the “Population Healthy Nuclei (%)” value [2] was 87% and 84% and the “Population Hoechst High Intensity Objects (%)” value [2] was 7%. For the same compound, the “Population Membrane Permeable-Phenotype (%)” value [2] was 3%, the “Population Mitochondria Different-Phenotype (%)” value [2] was 26% and 28% and the “Population Mitotic Cells (%)” value [2] was 67% and 65%. The “Population Normal (%)” value [2] was 92%, the “Population Pyknosed Nuclei (%)” value [2] was 8% and 10% and the “Population Tubulin-Different-Phenotype (%)” value [2] was 61% and 74%. For the same compound, the “Total Cell Count” value [2] was 665 and 582, the “Population Apoptotic (%)” value [3] was 35% and 34% and the “Population Fragmented Nuclei (%)” value [3] was 5% and 4%. For the same compound, the “Population Healthy Nuclei (%)” value [3] was 86% and 88%, the “Population Hoechst High Intensity Objects (%)” value [3] was 6% and 8% and the “Population Membrane Permeable-Phenotype (%)” value [3] was 3% and 2%. For the same compound, the “Population Mitochondria Different-Phenotype (%)” value [3] was 4% and 5%, the “Population Mitotic Cells (%)” value [3] was 64% and 65% and the “Population Normal (%)” value [3] was 93% and 91%. For the same compound, the “Population Pyknosed Nuclei (%)” value [3] was 7%, the “Population Tubulin-Different-Phenotype (%)” value [3] was 36% and the “Total Cell Count” value [3] was 1151 and 990. For the same compound, the “Population Apoptotic (%)” value [4] was 47% and 40%, the “Population Fragmented Nuclei (%)” value [4] was 2% and 1% and the “Population Healthy Nuclei (%)” value [4] was 90%. For the same compound, the “Population Hoechst High Intensity Objects (%)” value [4] was 4% and 5%, the “Population Membrane Permeable-Phenotype (%)” value [4] was 5% and 6% and the “Population Mitochondria Different-Phenotype (%)” value [4] was 20% and 19%. The “Population Mitotic Cells (%)” value [4] was 52% and 60%, the “Population Normal (%)” value [4] was 95% and 94% and the “Population Pyknosed Nuclei (%)” value [4] was 6% and 7%. For the same compound, the “Population Tubulin-Different-Phenotype (%)” value [4] was 69% and 75%, the “Total Cell Count” value [4] was 861 and 783 and the “Population Apoptotic (%)” value [5] was 11% and 13%. The “Population Fragmented Nuclei (%)” value [5] was 11% and 8%, the “Population Healthy Nuclei (%)” value [5] was 85% and 88% and the “Population Hoechst High Intensity Objects (%)” value [5] was 8% and 9%. The “Population Membrane Permeable-Phenotype (%)” value [5] was 5% and 3%, the “Population Mitochondria Different-Phenotype (%)” value [5] was 0% and the “Population Mitotic Cells (%)” value [5] was 88% and 86%. The “Population Normal (%)” value [5] was 91% and 90%, the “Population Pyknosed Nuclei (%)” value [5] was 3% and the “Population Tubulin-Different-Phenotype (%)” value [5] was 15% and 16%. For the same compound, the “Total Cell Count” value [5] was 2772 and 2160, the “Population Apoptotic (%)” value [6] was 34% and 35% and the “Population Fragmented Nuclei (%)” value [6] was 8% and 5%. For the same compound, the “Population Healthy Nuclei (%)” value [6] was 86% and 90%, the “Population Hoechst High Intensity Objects (%)” value [6] was 6% and the “Population Membrane Permeable-Phenotype (%)” value [6] was 3%. The “Population Mitochondria Different-Phenotype (%)” value [6] was 7% and 8%, the “Population Mitotic Cells (%)” value [6] was 65% and 64% and the “Population Normal (%)” value [6] was 93%. For the same compound, the “Population Pyknosed Nuclei (%)” value [6] was 4% and 3%, the “Population Tubulin-Different-Phenotype (%)” value [6] was 51% and 50% and the “Total Cell Count” value [6] was 1254 and 1055.
